From ChEMBL document CHEMBL1141291, “Bioactive constituents of the roots of Polyalthia cerasoides” (J Nat Prod, 2007)
Converted amounts (≈) assume the structure as drawn. The source made the active and inactive calls. The rule behind the calls is not given here.

Columns and labels:
[1] = system: NCI-H187; experiment: Cytotoxicity against human NCI-H187 cells; type: functional, cell-based
Outline: (§1)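 Tested on human epidermoid carcinoma (KB), breast cancer (BC1) and small cell lung cancer (NCI-H187) cell lines. Growth was read by a colorimetric method following Skehan and co-workers. Ellipticine was run as the reference substance.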

[2] = system: KB; experiment: Cytotoxicity against human KB cells; type: functional, cell-based; outline: as §1
[3] = system: Mycobacterium tuberculosis; experiment: Antituberculosis activity against Mycobacterium tuberculosis H37Ra by microplate alamar blue assay; type: functional
[4] = Cytotoxicity against human BC1 cells; type: functional, cell-based; outline: as §1
[5] = system: Plasmodium falciparum; experiment: Antimalarial activity against multidrug-resistant Plasmodium falciparum K1 in [3H]hypoxanthine incorporation microculture radioisotope assay; type: functional, organism-based
Outline: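 P. falciparum K1 maintained in culture by the Trager and Jensen method. Growth was measured in vitro by [3H]-hypoxanthine uptake in a microculture radioisotope format (Desjardins method). IC50 is the concentration giving 50% reduction in parasite growth. Artemisinin was the standard.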

| SMILES | IC50 [1] [µg/mL] | IC50 [2] [µg/mL] | MIC [3] [µg/mL] | IC50 [4] [µg/mL] | IC50 [5] [µg/mL] | Activity [3] | Activity [5] |
| --- | --- | --- | --- | --- | --- | --- | --- |
| CCCCC#CC#CC#CCCCCCCCC(=O)O | > 5 | > 5 | 6.25 (≈ 22.9 µM) | 13 (≈ 47.7 µM) | 5 (≈ 18.4 µM) |  |  |
| C=C1CC[C@@H]2O[C@]2(C)CC[C@@H]2[C@@H]1CC2(C)C | 19.5 (≈ 88.5 µM) | > 5 |  | > 5 | 2.8 (≈ 12.7 µM) | inactive |  |
| C/C1=C\CC/C(C)=C/CC(C)(C)/C=C/C1 [ALPHA-HUMULONE] | > 5 | > 5 | 6.25 (≈ 30.6 µM) | > 5 |  |  | inactive |
| C[C@@H]1CC[C@H]2[C@@H](C)C(=O)O[C@@H]3O[C@@]4(C)CC[C@@H]1[C@]32OO4 [ARTEMISININ] |  |  |  |  | 0.001 (≈ 0.00354 µM) |  |  |
| COc1ccc2c(c1)c(-c1c3c4c(cc5c(c4c4ccc(OC)cc14)OCO5)CCN3)c1c3c(cc4c(c32)OCO4)CCN1 [BIDEBILINE E] |  |  | 6.25 (≈ 10.7 µM) |  | 4.2 (≈ 7.18 µM) |  |  |
| COc1cc2c(cc1O)[C@H](Cc1ccc(OC)c(OC)c1)N(C)CC2 [CODAMINE] | > 5 | > 5 |  | > 5 | 4.2 (≈ 12.2 µM) | inactive |  |
| Cc1c2ccncc2c(C)c2c1[nH]c1ccccc12 [ELLIPTECINE] | 0.32 (≈ 1.3 µM) | 0.36 (≈ 1.46 µM) |  | 0.26 (≈ 1.06 µM) |  |  |  |
| NNC(=O)c1ccncc1 [ISONIAZID] |  |  | 0.05 (≈ 0.365 µM) |  |  |  |  |
| NC[C@H]1O[C@H](O[C@H]2[C@H](O)[C@@H](O[C@H]3O[C@H](CO)[C@@H](O)[C@H](N)[C@H]3O)[C@H](N)C[C@@H]2N)[C@H](O)[C@@H](O)[C@@H]1O.O=S(=O)(O)O [KANAMYCIN SULFATE] |  |  | 2.5 |  |  |  |  |
| COc1ccc(C[C@H]2c3cc(OC)c(OC)cc3CCN2C)cc1O [LAUDANIDINE] | > 5 | > 5 |  | > 5 | 7 (≈ 20.4 µM) | inactive |  |
